Data on eight molecules can be found in ChEMBL document CHEMBL1926624, “Secondary metabolites from the roots of Neolitsea daibuensis and their anti-inflammatory activity” (J Nat Prod, 2011).

The test system of one data set is RAW264.7. Put plainly: Cytotoxicity against mouse RAW264.7 cells assessed as reduction in cell viability at 50 uM after 3 hrs by alamar blue assay. The data set is classed as cell-based. The note with it: raw264.7, 3 h.
The nature of data set [1]: Cytotoxicity against mouse RAW264.7 cells assessed as reduction in cell viability after 3 hrs by alamar blue assay. The data set is classed as cell-based. In a few lines: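 Viability was tested in the same RAW 264.7 wells after the supernatant was removed for nitrite. 10% AlamarBlue in DMEM was added and the plates incubated at 37 °C. Absorbance was read at 570/600 nm against cell-free blanks, with LPS+vehicle wells set as 100% viability. CC50 = concentration lowering viability by 50%; mean ± SE.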
In general terms: The colour change of resazurin is a common sign of viable cells or microbes.

Data set [2] deals with T1, Nitric oxide synthase, inducible (Mus musculus) (UniProt P29477).
T1 sequence (whole entry): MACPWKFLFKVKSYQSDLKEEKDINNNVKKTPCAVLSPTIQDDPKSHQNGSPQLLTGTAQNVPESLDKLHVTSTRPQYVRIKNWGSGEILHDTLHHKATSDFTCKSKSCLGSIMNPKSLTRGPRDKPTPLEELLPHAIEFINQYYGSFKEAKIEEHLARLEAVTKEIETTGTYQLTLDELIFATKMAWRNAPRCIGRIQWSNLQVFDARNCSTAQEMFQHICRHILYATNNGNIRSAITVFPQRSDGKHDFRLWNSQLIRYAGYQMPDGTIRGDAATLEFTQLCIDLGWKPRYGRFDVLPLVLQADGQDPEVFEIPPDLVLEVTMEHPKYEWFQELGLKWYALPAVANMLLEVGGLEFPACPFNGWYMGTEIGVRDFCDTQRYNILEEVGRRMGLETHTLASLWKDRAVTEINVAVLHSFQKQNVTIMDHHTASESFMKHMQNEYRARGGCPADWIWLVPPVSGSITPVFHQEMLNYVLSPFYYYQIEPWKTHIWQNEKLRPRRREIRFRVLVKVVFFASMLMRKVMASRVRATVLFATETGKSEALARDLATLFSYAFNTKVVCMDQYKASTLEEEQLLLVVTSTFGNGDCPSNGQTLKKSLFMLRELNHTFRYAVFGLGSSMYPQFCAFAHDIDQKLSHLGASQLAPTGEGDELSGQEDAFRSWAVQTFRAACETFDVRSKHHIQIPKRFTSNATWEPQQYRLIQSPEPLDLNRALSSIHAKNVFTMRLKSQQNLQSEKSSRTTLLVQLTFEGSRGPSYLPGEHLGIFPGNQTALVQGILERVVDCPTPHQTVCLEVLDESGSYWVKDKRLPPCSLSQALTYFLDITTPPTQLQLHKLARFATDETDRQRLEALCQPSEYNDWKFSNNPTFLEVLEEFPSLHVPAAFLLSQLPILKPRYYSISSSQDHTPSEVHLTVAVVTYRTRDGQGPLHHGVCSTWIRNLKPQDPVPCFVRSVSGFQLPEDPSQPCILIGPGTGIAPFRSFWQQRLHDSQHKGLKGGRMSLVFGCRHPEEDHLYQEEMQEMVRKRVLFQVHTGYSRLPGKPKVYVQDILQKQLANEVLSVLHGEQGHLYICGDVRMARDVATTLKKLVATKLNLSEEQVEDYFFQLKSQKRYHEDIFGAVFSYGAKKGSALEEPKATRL
The experiment in a line: Inhibition of iNOS-mediated NO production in LPS-stimulated mouse RAW264.7 cells at 25 uM after 24 hrs by Griess reagent method relative to control. The data set is classed as cell-based. In outline:
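Confluent RAW 264.7 cells, serum-starved 4 h, received test agent at 25 μM, or 0.1% DMSO vehicle, together with LPS (200 ng/mL) for 24 h. Supernatant nitrite was read by Griess reaction, A550, against a NaNO2 standard curve. Result is maximal inhibition expressed as % of vehicle+LPS nitrite; n = 4−6.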
(In general: The Griess reaction detects nitrite, a stable product of nitric oxide.)

In data set [3] the target is T2, Nitric oxide synthase, inducible (Mus musculus, UniProt P29477).
T2 sequence (P29477 whole entry): T1 sequence (whole entry)
Put plainly: Inhibition of iNOS-mediated NO production in LPS-stimulated mouse RAW264.7 cells after 24 hrs by Griess reagent method. The data set is classed as cell-based. In outline:
(§1)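 RAW 264.7 murine macrophages in DMEM with 10% FCS were grown to confluence for 24 h, then held serum-free for 4 h. Test agent, or 0.1% DMSO vehicle, was given with LPS (200 ng/mL) for 24 h. Supernatant nitrite was measured with Griess reagent (10 min, room temperature) at A550 against a NaNO2 standard curve. % inhibition is relative to vehicle+LPS; Emax at 100 μM; IC50 = concentration giving 50% Emax; n = 4−6.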

Data set [4] deals with T1, Nitric oxide synthase, inducible (Mus musculus). The experiment in a line: Inhibition of iNOS-mediated NO production in LPS-stimulated mouse RAW264.7 cells after 24 hrs by Griess reagent method relative to control. The data set is classed as cell-based. In outline:
as §1

The nature of data set [5]: Antiinflammatory activity in human neutrophils assessed as inhibition of […] superoxide anion production. The data set is classed as functional, cell-based. The note with it: Neutrophil.
Data set [6] in a line: Antiinflammatory activity in human neutrophils assessed as inhibition of fMLP-induced superoxide anion production. The data set is classed as functional, cell-based. As to conditions: Neutrophil.

≈ marks a conversion by molar mass, not a printed value.

With `C=C[C@@]1(C)Cc2occ(C)c2[C@@H]2OC(=O)C(=C)[C@@H]21` [ISOLINDERALACTONE], the Activity entry with RAW264.7 is listed as “Toxic”. Moreover, the CC50 – broadly, the concentration that lowers cell viability or growth by half – at 3 h in data set [1] came to 66.4 µM. Besides, in data set [2], the Emax (commonly the maximal effect, on the per cent scale that the assay sets) amounted to 100%. Moreover, in data set [3], the IC50 (usually the concentration needed to halve the response being measured) was found to be 0.3 µM.
Regarding `COc1cc2c([nH]c3ccc(O)cc32)c(Cc2ccc(O)cc2)n1` [DAIBUCARBOLINE A], in data set [1], the CC50 at 3 h came out at 94.8 µM. For the same molecule, in data set [4], the Emax worked out at 96.1% and the inhibition entry is “Dose-dependent effect”. Also, in data set [3], the IC50 is 18.4 µM.
Take `C/C1=C\CCC2=C[C@@H](OC2=O)c2c(C)coc2C1` [LINDERALACTONE]: the IC50 in data set [5] and in data set [6] was 8.48 µg/mL (≈ 34.7 µM) in each case.
Turning to `N=C(NCCC[C@H](N)C(=O)O)N[N+](=O)[O-]` [NITROARGININE], the CC50 at 3 h in data set [1] was > 100 µM. Besides, in data set [4], the Emax turned out to be 41.2%. In data set [3], the IC50 amounted to 144 µM.
Consider `COc1cc(O)c2c(=O)c(-c3ccc(O)cc3)coc2c1` [PRUNETIN], for which the CC50 at 3 h in data set [1] was > 100 µM. The same molecule returned an Emax in data set [4] of 94.8%. The IC50 in data set [3] came out at 10.5 µM.
On to `COc1cc(O)c2c(c1)O[C@H](c1ccc(O)cc1)CC2=O` [SAKURANETIN], for which, in data set [1], the half-maximal cytotoxic concentration (CC50) at 3 h was > 100 µM. Further, the Emax in data set [4] worked out at 85.2%. For the same molecule, in data set [3], the IC50 came to 19.6 µM.
As to `N=C(N)NN` [PIMAGEDINE], the CC50 at 3 h in data set [1] was > 100 µM. Further, the Emax in data set [4] was 83.5%. Moreover, the concentration for half-maximal inhibition (IC50) in data set [3] came out at 28.5 µM.
As to `Cc1coc2c1[C@H]1C=C(CC[C@@H]3O[C@@]3(C)C2)C(=O)O1` [PSEUDONEOLINDERANE], the IC50 in data set [5] and in data set [6] was 3.21 µg/mL (≈ 12.3 µM) each time.
